# Test results reported in ChEMBL document CHEMBL1152541, “Staurosporine tethered peptide ligands that target cAMP-dependent protein kinase (PKA): optimization and selectivity profiling” (Bioorg Med Chem, 2009).
# *1 amine or outer side, *2 acyl side, *3 side chain or, on linkers, in order; H or OH if unused. Where a SMILES comes first, the peptide text is derived from it. Bridges are numbered along the chain shown (N, C = ends). [ ]: non-standard residue; d: D form. The star is where a group is joined. Staurosporine = CO[C@@H]1[C@H](N(C)*)C[C@H]2O[C@]1(C)n1c3ccccc3c3c4c(c5c6ccccc6n2c5c31)C(=O)NC4; Suc = O=C(CCC(=O)[*:2])[*:1]; Dap = NC[C@H](N)C(=O)O; βAla = NCCC(=O)O
# How the values were obtained:
# [1] = target: MAP/microtubule affinity-regulating kinase 3 (Homo sapiens) (UniProt P27448); experiment: Binding affinity to human MARK3 at 500 nM by cell-based competition binding assay relative to control in presence of DTT
# Sequence of MAP/microtubule affinity-regulating kinase 3 (Homo sapiens) (P27448 whole entry, looked up): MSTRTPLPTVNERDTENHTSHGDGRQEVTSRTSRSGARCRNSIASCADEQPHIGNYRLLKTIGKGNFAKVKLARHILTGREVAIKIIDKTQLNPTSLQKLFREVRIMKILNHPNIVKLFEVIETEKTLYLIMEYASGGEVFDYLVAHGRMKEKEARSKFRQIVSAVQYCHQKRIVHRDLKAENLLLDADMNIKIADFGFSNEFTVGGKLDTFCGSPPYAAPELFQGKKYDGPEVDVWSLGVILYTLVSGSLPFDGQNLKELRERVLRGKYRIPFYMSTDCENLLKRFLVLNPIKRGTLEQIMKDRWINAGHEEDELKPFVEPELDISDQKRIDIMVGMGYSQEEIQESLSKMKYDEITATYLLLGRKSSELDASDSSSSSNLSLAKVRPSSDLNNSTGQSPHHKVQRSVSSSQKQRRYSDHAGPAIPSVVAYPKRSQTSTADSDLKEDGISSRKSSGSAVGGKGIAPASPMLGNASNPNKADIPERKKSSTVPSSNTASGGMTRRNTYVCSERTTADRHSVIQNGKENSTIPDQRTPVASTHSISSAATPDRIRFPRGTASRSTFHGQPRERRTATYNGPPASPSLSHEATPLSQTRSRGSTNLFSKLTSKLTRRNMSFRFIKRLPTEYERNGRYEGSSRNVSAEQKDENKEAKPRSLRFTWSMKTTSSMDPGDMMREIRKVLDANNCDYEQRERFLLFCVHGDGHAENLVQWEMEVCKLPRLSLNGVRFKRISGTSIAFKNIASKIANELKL
# Summary of the method: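 Kinase binding profile from a commercial panel of 90 kinases, run as a competitive binding assay. The panel was screened under reducing conditions of 7.5 mM DTT. Signal was compared with the untreated control.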
# [2] = target: Mitogen-activated protein kinase 11 (Homo sapiens) (UniProt Q15759); experiment: Binding affinity to human p38beta at 500 nM by cell-based competition binding assay relative to control in presence of DTT
# [3] = target: Phosphatidylinositol 4,5-bisphosphate 3-kinase catalytic subunit gamma isoform (Homo sapiens) (UniProt P48736); experiment: Binding affinity to human PIK3Cgamma at 500 nM by cell-based competition binding assay relative to control in presence of DTT
# Sequence of Phosphatidylinositol 4,5-bisphosphate 3-kinase catalytic subunit gamma isoform (Homo sapiens) (P48736 whole entry, looked up, the tested form may be a part, canonical isoform): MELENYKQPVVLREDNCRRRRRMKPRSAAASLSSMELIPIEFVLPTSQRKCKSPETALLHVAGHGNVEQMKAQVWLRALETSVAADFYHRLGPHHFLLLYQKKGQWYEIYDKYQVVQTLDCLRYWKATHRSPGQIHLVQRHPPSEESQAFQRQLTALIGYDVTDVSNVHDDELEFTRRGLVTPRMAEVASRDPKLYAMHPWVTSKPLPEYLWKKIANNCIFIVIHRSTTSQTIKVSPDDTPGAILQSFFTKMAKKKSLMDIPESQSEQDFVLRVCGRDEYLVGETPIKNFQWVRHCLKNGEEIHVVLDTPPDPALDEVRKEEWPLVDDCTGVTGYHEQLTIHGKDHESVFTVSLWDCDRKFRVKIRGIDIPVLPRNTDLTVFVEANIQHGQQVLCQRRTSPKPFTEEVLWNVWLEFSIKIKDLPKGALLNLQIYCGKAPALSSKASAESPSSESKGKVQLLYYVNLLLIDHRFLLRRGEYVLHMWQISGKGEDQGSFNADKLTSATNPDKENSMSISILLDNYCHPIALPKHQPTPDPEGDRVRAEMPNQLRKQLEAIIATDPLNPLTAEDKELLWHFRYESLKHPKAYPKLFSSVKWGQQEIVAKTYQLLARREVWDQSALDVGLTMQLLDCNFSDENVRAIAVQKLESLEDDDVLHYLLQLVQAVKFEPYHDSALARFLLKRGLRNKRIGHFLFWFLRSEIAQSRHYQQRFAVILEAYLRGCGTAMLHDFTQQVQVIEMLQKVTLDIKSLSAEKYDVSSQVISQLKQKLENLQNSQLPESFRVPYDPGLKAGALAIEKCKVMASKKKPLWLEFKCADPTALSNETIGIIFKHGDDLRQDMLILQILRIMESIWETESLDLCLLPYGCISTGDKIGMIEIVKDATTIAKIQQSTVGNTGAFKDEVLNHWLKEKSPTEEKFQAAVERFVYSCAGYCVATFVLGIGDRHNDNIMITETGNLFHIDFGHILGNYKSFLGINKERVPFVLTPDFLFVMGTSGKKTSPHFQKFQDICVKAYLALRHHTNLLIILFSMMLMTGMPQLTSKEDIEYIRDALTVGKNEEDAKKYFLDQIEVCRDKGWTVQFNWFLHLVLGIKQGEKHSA
# [4] = target: Ribosomal protein S6 kinase alpha-3 (Homo sapiens) (UniProt P51812); experiment: Binding affinity to human RPS6KA3 kinase domain 1 at 200 nM by cell-based competition binding assay relative to control in presence of DTT
# Sequence of Ribosomal protein S6 kinase alpha-3 (Homo sapiens) (P51812 whole entry, the tested form may be a part): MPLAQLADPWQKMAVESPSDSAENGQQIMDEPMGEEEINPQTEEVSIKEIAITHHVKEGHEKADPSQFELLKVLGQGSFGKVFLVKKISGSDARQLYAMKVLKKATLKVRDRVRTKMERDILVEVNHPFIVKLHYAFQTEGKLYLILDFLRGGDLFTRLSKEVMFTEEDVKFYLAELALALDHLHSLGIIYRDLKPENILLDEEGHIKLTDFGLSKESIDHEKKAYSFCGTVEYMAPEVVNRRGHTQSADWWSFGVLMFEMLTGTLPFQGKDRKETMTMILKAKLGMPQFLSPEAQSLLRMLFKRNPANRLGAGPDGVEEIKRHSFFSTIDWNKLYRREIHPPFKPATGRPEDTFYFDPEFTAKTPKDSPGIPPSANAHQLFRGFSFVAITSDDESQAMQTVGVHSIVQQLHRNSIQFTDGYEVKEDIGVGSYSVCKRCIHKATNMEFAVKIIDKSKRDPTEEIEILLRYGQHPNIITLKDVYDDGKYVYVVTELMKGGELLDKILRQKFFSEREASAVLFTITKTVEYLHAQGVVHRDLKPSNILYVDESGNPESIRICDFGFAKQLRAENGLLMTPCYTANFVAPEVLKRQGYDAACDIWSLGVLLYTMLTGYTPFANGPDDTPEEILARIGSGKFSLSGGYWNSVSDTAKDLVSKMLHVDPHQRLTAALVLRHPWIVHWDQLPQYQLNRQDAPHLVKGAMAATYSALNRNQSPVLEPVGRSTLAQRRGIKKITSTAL
# [5] = target: Phosphatidylinositol 4-phosphate 3-kinase C2 domain-containing subunit beta (Homo sapiens) (UniProt O00750); experiment: Binding affinity to human PIK3C2beta at 200 nM by cell-based competition binding assay relative to control in presence of DTT
# Sequence of Phosphatidylinositol 4-phosphate 3-kinase C2 domain-containing subunit beta (Homo sapiens) (O00750 whole entry, the tested form may be a part): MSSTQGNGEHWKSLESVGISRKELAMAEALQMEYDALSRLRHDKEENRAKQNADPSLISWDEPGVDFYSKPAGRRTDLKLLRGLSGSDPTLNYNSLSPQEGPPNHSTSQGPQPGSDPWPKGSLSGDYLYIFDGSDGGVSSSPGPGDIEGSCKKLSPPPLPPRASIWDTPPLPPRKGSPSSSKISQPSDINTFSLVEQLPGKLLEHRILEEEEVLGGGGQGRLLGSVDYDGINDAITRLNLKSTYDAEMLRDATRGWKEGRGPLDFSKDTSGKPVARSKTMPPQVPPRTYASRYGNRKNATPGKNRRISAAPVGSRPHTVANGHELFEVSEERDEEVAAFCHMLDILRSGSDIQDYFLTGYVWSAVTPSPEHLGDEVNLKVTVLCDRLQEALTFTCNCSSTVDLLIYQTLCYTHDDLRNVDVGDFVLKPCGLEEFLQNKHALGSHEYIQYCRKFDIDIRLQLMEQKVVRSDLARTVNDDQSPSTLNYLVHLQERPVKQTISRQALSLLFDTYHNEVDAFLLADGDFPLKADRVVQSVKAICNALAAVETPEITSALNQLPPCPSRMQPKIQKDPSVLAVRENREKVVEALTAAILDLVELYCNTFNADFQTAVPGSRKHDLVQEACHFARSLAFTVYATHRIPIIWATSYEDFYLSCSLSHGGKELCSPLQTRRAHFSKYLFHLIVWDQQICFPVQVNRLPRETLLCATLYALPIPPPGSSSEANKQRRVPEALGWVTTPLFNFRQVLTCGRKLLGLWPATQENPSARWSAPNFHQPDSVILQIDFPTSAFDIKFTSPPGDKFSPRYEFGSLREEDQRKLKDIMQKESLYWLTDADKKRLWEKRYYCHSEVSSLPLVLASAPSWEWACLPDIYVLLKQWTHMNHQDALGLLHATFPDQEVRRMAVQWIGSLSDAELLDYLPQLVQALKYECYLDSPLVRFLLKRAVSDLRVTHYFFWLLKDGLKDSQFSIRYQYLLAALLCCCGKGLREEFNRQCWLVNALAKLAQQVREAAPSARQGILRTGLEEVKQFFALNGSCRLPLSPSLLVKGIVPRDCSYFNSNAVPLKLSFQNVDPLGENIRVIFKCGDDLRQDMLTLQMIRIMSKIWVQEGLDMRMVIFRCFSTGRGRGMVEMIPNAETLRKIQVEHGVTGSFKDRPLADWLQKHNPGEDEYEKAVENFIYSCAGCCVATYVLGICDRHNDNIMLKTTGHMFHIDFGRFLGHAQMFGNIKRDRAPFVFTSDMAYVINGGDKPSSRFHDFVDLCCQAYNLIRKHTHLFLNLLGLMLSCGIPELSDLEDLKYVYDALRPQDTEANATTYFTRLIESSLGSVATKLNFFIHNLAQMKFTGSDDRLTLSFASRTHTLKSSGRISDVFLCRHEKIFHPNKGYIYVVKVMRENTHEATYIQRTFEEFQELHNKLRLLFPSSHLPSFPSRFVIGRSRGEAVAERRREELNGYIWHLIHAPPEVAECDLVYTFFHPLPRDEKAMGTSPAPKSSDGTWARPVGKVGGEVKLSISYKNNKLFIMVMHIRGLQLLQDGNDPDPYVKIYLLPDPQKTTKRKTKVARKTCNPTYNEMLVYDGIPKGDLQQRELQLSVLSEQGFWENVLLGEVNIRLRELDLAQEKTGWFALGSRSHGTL
# [6] = target: Mitogen-activated protein kinase 8 (Homo sapiens) (UniProt P45983); experiment: Binding affinity to human JNK1 at 50 nM by cell-based competition binding assay relative to control in presence of DTT
# Sequence of Mitogen-activated protein kinase 8 (Homo sapiens) (P45983 whole entry): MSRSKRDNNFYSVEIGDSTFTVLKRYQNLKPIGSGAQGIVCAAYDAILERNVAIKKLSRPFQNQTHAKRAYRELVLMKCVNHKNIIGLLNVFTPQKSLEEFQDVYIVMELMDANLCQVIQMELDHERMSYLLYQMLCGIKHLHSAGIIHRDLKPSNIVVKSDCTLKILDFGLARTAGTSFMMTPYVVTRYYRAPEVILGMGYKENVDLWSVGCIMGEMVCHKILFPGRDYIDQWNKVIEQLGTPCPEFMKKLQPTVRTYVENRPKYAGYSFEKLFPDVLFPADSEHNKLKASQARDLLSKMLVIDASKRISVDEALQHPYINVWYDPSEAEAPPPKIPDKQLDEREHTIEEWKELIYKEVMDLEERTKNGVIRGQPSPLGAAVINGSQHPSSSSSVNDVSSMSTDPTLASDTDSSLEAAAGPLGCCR
# Summary of the method: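 Competition binding screen (Ambit) across a panel of 90 kinases, scoring test ligand displacement of each kinase's binding relative to control. The screen ran under reducing conditions with 7.5 mM DTT.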
# [7] = target: Receptor tyrosine-protein kinase erbB-4 (Homo sapiens) (UniProt Q15303); experiment: Binding affinity to human ERBB4 at 50 nM by cell-based competition binding assay relative to control in presence of DTT
# Summary of the method: (§1)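 Commercial (Ambit) competitive kinase-binding panel of 90 kinases measured the binding profile. Run under reducing conditions of 7.5 mM DTT. Binding is expressed relative to control.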
# [8] = target: Mitogen-activated protein kinase 3 (Homo sapiens) (UniProt P27361); experiment: Binding affinity to human ERK1 at 50 nM by cell-based competition binding assay relative to control in presence of DTT; summary of the method: as §1
# Sequence of Mitogen-activated protein kinase 3 (Homo sapiens) (P27361 whole entry): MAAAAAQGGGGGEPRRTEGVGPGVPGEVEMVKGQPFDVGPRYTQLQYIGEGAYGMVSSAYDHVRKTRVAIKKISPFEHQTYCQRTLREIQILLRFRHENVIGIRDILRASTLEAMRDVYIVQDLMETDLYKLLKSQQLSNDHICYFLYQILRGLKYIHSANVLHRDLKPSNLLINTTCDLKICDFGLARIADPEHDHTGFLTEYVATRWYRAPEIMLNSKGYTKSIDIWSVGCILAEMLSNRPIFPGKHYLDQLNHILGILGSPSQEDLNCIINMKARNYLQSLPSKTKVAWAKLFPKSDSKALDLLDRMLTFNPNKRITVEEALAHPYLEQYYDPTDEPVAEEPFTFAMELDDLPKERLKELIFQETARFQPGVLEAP
# [9] = target: T1, Serine/threonine-protein kinase DCLK1 (Homo sapiens) (UniProt O15075); experiment: Binding affinity to human DCAMKL1 at 50 nM by cell-based competition binding assay relative to control in presence of DTT; summary of the method: as §1
# T1 sequence (whole entry): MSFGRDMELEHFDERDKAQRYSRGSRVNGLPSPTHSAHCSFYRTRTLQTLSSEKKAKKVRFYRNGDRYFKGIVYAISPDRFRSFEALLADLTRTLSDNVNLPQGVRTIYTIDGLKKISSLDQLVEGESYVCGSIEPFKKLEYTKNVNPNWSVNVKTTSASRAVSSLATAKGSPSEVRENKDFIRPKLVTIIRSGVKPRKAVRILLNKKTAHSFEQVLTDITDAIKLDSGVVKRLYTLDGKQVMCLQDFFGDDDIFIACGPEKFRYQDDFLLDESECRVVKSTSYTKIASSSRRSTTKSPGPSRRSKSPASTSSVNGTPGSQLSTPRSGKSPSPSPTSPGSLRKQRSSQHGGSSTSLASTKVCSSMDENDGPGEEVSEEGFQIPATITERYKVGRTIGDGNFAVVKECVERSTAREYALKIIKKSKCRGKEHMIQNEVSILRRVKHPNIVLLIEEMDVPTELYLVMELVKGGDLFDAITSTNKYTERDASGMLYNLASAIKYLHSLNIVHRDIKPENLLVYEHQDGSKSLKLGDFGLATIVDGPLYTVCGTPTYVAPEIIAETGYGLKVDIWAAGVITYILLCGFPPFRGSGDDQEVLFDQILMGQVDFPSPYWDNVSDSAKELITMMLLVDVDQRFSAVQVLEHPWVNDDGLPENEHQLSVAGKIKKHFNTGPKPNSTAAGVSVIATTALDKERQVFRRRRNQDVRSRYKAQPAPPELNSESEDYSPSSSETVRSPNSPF
# [10] = target: T2, TGF-beta receptor type-1 (Homo sapiens) (UniProt P36897); experiment: Binding affinity to human TGFBR1 at 50 nM by cell-based competition binding assay relative to control in presence of DTT
# T2 sequence (whole entry): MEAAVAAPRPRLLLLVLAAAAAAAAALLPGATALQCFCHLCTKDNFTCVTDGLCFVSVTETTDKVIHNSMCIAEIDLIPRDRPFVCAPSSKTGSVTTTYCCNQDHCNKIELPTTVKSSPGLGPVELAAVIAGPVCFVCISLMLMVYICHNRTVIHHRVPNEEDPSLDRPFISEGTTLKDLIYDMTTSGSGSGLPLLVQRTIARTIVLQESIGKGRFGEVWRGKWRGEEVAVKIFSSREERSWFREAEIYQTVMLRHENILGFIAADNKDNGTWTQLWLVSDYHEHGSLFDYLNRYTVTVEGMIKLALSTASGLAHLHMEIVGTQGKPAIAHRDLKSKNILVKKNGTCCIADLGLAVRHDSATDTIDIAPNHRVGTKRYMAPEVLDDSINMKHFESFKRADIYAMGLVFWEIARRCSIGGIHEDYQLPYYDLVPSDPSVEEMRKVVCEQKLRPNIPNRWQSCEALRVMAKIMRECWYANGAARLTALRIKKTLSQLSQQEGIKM
structure (smiles),measurement,setting,value
CO[C@@H]1[C@H](N(C)C(=O)CCC(=O)NCCC(=O)NCCC(=O)NCCC(N)=O)C[C@H]2O[C@]1(C)n1c3ccccc3c3c4c(c5c6ccccc6n2c5c31)C(=O)NC4,Activity,[1],16%
same,Activity,[2],100%
same,Activity,[3],15%
CO[C@@H]1[C@H](N(C)C(=O)CCC(=O)NCCC(=O)NCCC(=O)NCCC(=O)NCCC(=O)NCCC(=O)NCCC(=O)NCCC(=O)N[C@H]2CSSC[C@@H](C(=O)NCC(N)=O)NC(=O)CNC(=O)[C@H](Cc3ccccc3)NC(=O)[C@H](C(C)C)NC(=O)[C@H](CCCNC(=N)N)NC(=O)[C@H](Cc3ccccc3)NC(=O)[C@H](C(C)C)NC2=O)C[C@H]2O[C@]1(C)n1c3ccccc3c3c4c(c5c6ccccc6n2c5c31)C(=O)NC4 ({Staurosporine-Suc-βAla-βAla-βAla-βAla-βAla-βAla-βAla}-CVFRVFGCG-NH2; disulfide 1-8),Activity,[4],100%
same,Activity,[5],100%
CO[C@@H]1[C@H](N(C)C(=O)CCC(=O)NCCC(=O)NCCC(=O)NCCC(=O)NCCC(=O)NCCC(=O)NCCC(=O)NCCC(=O)N[C@H]2CNC(=O)C[C@@H](C(N)=O)NC(=O)CNC(=O)[C@H](Cc3ccccc3)NC(=O)[C@H](C(C)C)NC(=O)[C@H](CCCNC(=N)N)NC(=O)[C@H](Cc3ccccc3)NC(=O)[C@H](C(C)C)NC2=O)C[C@H]2O[C@]1(C)n1c3ccccc3c3c4c(c5c6ccccc6n2c5c31)C(=O)NC4 ({Staurosporine-Suc-βAla-βAla-βAla-βAla-βAla-βAla-βAla}-[Dap]VFRVFGD-NH2; lactam 1-8),Activity,[6],100%
same,Activity,[7],100%
same,Activity,[8],100%
same,Activity,[9],95%
same,Activity,[10],100%
